Experimental findings from ChEMBL document CHEMBL1141447, “Nitrogen-containing verticillene diterpenoids from the Taiwanese soft coral Cespitularia taeniata” (2007) are described below.

Experiment [1] deals with Cryptococcus neoformans. Kind of experiment: Antimicrobial activity against Cryptococcus neoformans IFM46914. Type of experiment: functional.
Experiment [2] has as its system KB. Description: Cytotoxicity against human KB cells at 3.7 ug/ml after 48 hrs. Type of experiment: functional, cell-based. In a few lines:
(§1)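 KB (human oral epidermoid carcinoma) or L1210 (mouse leukemia) cells were incubated at 37 °C for 48 h in medium with graded concentrations of compound, dissolved in 0.6% Me2SO. IC50 was read from a plot of log concentration against growth rate of the treated cells.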

Experiment [3] deals with Staphylococcus aureus. Kind of experiment: Antimicrobial activity against Staphylococcus aureus 209P. Type of experiment: functional, organism-based.
For experiment [4], the system named is L1210. Kind of experiment: Cytotoxicity against mouse L1210 cells at 5.1 ug/ml after 48 hrs. Type of experiment: functional, cell-based. In a few lines: as §1
Experiment [5] concerns Micrococcus luteus. Kind of experiment: Antimicrobial activity against Micrococcus luteus IFM2066. Type of experiment: functional.
The subject of experiment [6] is Trichophyton benhamiae. Kind of experiment: Antimicrobial activity against Trichophyton mentagrophytes. Type of experiment: functional, Arthroderma benhamiae.
For experiment [7], the system named is Trichophyton benhamiae. Kind of experiment: Antimicrobial activity against Trichophyton mentagrophytes IFM45110. Type of experiment: functional, Arthroderma benhamiae.

≈ marks a conversion by molar mass, not a printed value. Calls of active or inactive are those of the source.

Compound `C=C1CC[C@@H]2CCC3C(=O)N/C(=C/C(C)CC(=O)C1)C3(O)C2(C)C` (stereo partly drawn) showed an MIC in experiment [1] of 4.16 µg/mL (≈ 12.6 µM). Also, the outcome in experiment [2], in experiment [3] and in experiment [4] was inactive.

Take `C=C1CC[C@@H]2CCC3=C(C2(C)C)[C@@](O)(C/C(C)=C/[C@@H](O)C1)NC3=O`: the outcome in experiment [2], in experiment [3] and in experiment [4] was inactive.

As for `C=C1CC[C@@H]2CCC3=C([C@@H](C/C(C)=C/[C@@H](O)C1)N(C)C3=O)C2(C)C`, the result in experiment [2], in experiment [3] and in experiment [4] was inactive.

As to `C=C1CC[C@@H]2CCC3=C([C@@H](C/C(C)=C/[C@@H](O)C1)NC3=O)C2(C)C` [CESPITULACTAM D], it took 4.16 µg/mL (≈ 13.2 µM) to inhibit growth in experiment [5] (MIC). Besides, the outcome in experiment [2], in experiment [3] and in experiment [4] was inactive.

`C=C1CC[C@@H]2CCC3=C([C@@H](C/C(C)=C/[C@@H](OC(C)=O)C1)NC3=O)C2(C)C` [CESPITULACTAM E] registered an MIC in experiment [6] of 4.16 µg/mL (≈ 11.6 µM). Moreover, the outcome in experiment [2], in experiment [3] and in experiment [4] was inactive.

Take `C=C1CC[C@@H]2CCC3=C(C2(C)C)[C@@](O)(C/C(C)=C/[C@@H](O)C1)N(CC)C3=O` [CESPITULACTAM G]: the outcome in experiment [2], in experiment [3] and in experiment [4] was inactive. This compound yielded a minimum inhibitory concentration (MIC) in experiment [7] of 2.08 µg/mL (≈ 5.79 µM).

With `C=C1CC[C@@H]2CCC3=C([C@@H](C/C(C)=C/[C@@H](O)C1)N(CCc1c[nH]c4ccccc14)C3=O)C2(C)C` [CESPITULACTAM J], the MIC in experiment [1], in experiment [6] and in experiment [5] was 4.16 µg/mL (≈ 9.07 µM) each time. Further, the result in experiment [2], in experiment [3] and in experiment [4] was inactive.

With `C=C1CC[C@@H]2CC[C@@H]3C(=O)N(CCc4ccc(O)cc4)C(=C3C2(C)C)C/C(C)=C/[C@@H](O)C1` [CESPITULACTAM K], the MIC in experiment [1] and in experiment [5] was 4.16 µg/mL (≈ 9.55 µM) throughout. Further, the outcome in experiment [2] and in experiment [4] was Active. Moreover, the result in experiment [3] was inactive.

As a reminder, the MIC is the smallest concentration in the dilution series that meets the test's criterion for growth inhibition. A high value points to a need for much substance.
